The values that follow come from ChEMBL document CHEMBL1126057, “Highly water-soluble lipophilic prodrugs of the anti-HIV nucleoside analogue 2',3'-dideoxycytidine and its 3'-fluoro derivative” (J Med Chem, 1992).

As usually defined, the half-life is the time needed for the level to fall by half in the phase considered. A higher half-life goes with slow loss. The IC50 is the midpoint of a concentration-inhibition curve. Broadly, the pKa is the negative logarithm of the acid dissociation constant. A high value points to a group that holds its proton tightly.

Data set [1] is described as follows: Half-life in 1N HCl at 37 degree C. Format: ADME. In a few lines: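 Diisopropylamino prodrugs at 5 × 10^-5 M in 1 N HCl at 37 °C. Absorbance at 317 nm recorded at regular intervals. ln(absorbance) vs time plotted; slope gives the pseudo-first-order hydrolysis rate constant, from which t1/2 was calculated.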
Data set [2] in a line: The compound was tested for the antiviral activity against Rauscher murine leukemia virus. Format: functional. To be noted: Mus musculus; read-out: ED50 (the source's name). In a few lines: (§1)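 UV-XC plaque reduction assay for Rauscher murine leukemia virus in SC-1 cells in culture, in vitro. Value is the concentration (µM) producing 50% antiviral effect.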
Data set [3] can be described thus: Half-life in 10% serum solution at 37 degree C. The data set is classed as ADME, cell-free. In a few lines:
(§2)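 Diisopropylamino prodrugs diluted from 10^-2 M stock into human serum, made up with buffer to 10% or 20% serum, or mixed with serum to 90% serum. Incubated at 37 °C; 50-µL aliquots withdrawn at intervals, diluted with buffer, A317 read. Half-life taken from the pseudo-first-order rate constant, i.e. the slope of ln(absorbance) vs time.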

Data set [4] concerns CCRF-CEM. In words: The compound was tested for the antiviral activity against HIV from CEM-IW human lymphocyte,. The data set is classed as functional. To be noted: read-out: ED50 (the source's name). In outline: (§3)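 CEM-IW human lymphocytes in culture; reduction of HIV cytopathic effect. Value is the concentration (µM) producing 50% antiviral effect.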
A short description of data set [5]: Half-life in 90% serum solution at 37 degree C. The data set is classed as ADME, cell-free. In a few lines:
as §2

The nature of data set [6]: Partition coefficient (P). To be noted: octanol/water.
The nature of data set [7]: The compound was tested for the cytotoxicity against Rauscher murine leukemia virus. The data set is classed as functional, Mus musculus. In outline:
(§4)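 Cytotoxicity in the same cell cultures as the antiviral assays, measured as 50% growth inhibition by tetrazolium dye assay. Value is the concentration (µM) producing 50% cytotoxicity.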

Data set [8] is described as follows: pKa value of the compound. The data set is classed as physicochemical. In a few lines:
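pKa determined by UV spectroscopy at room temperature.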

In data set [9] the test system is CCRF-CEM. In words: The compound was tested for the cytotoxicity against HIV from CEM-IW human lymphocyte. The data set is classed as functional, cell-based. In a few lines:
as §4

Data set [10] is described as follows: Half-life in potassium phosphate buffered saline (PBS) at 37 degree C(0% serum solution). Format: ADME. In a few lines:
(§5)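 Prodrug at 5 × 10^-5 M in PBS, pH 7.4, incubated at 37 °C. A317 read at regular intervals. Pseudo-first-order rate constant taken from the slope of ln(absorbance) vs time, then converted to t1/2.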

Data set [11] in a line: Water solubility of the compound. To be noted: read-out: S. The data set is classed as ADME. In a few lines:
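Solubility in double-distilled water at room temperature, in mg/mL.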

Data set [12] is described as follows: Half-life in 20% serum solution at 37 degree C. The data set is classed as ADME, cell-free. In a few lines:
as §2

Data set [13] is described as follows: Half-life in potassium phosphate buffered saline(PBS) at 37 degree C. Format: ADME. In outline:
as §5

Data set [14] is described as follows: The compound was tested for the cytotoxicity in SC-1 cells. To be noted: Mus musculus.
A short description of data set [15]: The compound was tested for the antiviral activity against Rauscher murine leukemia virus in SC-1 cells. The data set is classed as functional. To be noted: Mus musculus, read-out: ED50 (the source's name). In outline:
as §1

Data set [16] in a line: Half-life in potassium phosphate buffered saline (PBS) at 37 degree C. The data set is classed as ADME. In outline: as §5
Data set [17] has as its system CCRF-CEM. In words: The compound was tested for the antiviral activity against HIV from CEM-IW human lymphocyte. Format: functional. To be noted: read-out: ED50 (the source's name). In outline:
as §3

Molecules are shown by their SMILES. ≈ marks a conversion by molar mass, not a printed value.

On to `CC(C)N(/C=N\c1ccn(C2CCC(CO)O2)c(=O)n1)C(C)C` (stereo unspecified), for which the half-life in [1] was 3.9 h; in data set [3], 47.3 h; in [5], 65.6 h; in data set [10], 47.5 h; in data set [12] it was 51.2 h. Also, the EC50 was found to be 20.6 µM in [2] and 0.065 µM in the data set with CCRF-CEM [4]. In addition, the P in data set [6] was 0.724. Moreover, the IC50 was above 1000 µM in [7] and above 200 µM with CCRF-CEM [9]. In [8], this compound returned a pKa of 5.28. Further, the solubility in data set [11] was above 300 mg/mL.
Consider `Nc1ccn(C2CC(F)C(CO)O2)c(=O)n1` (stereo unspecified), for which the EC50 in [2] is 158 µM; in the data set on CCRF-CEM [4] it was 0.16 µM. Besides, the P in data set [6] is -0.893. For the same compound, the 50% inhibitory concentration (IC50) was above 1000 µM in [7] and above 3200 µM with CCRF-CEM [9]. Further, in [8], the pKa was found to be 4.22. In [11], the solubility was 15 mg/mL (≈ 65.4 mM).
Compound `O=c1nc(/N=C\N2CCCC2)ccn1C1CCC(CO)O1` (stereo unspecified) had a half-life in [13] of 2.13 h. In data set [6], the P was -0.467.
In turn, `O=c1nc(/N=C\N2CCCC2)ccn1C1CC(F)C(CO)O1` (stereo unspecified) had a half-life in data set [13] of 2.57 h. Also, in data set [6], the P was -0.162.
`CCN(/C=N\c1ccn(C2CCC(CO)O2)c(=O)n1)CC` (stereo unspecified) gave a half-life in data set [13] of 8.67 h. The same compound displayed a P in [6] of -0.059.
Consider `CC(C)N(/C=N\c1ccn(C2CC(F)C(CO)O2)c(=O)n1)C(C)C` (stereo unspecified), for which the IC50 in data set [14] was above 1000 µM; in the data set on CCRF-CEM [9], above 200 µM. Besides, the half-life in data set [1] was 5.8 h; in data set [3] it was 52.4 h; in [5], 86.7 h; in [13], 52.1 h; in [12], 56.5 h. Further, the EC50 came out at 0.675 µM with CCRF-CEM [4] and 518 µM in data set [15]. The same compound yielded a pKa in data set [8] of 5.13. Moreover, in data set [11], the solubility came to 25 mg/mL (≈ 73.4 mM).
Regarding `CN(C)/C=N\c1ccn(C2CCC(CO)O2)c(=O)n1` (stereo unspecified), the P in data set [6] is -0.951. Further, in [16], the half-life is 3.8 h.
In data set [13], `O=c1nc(/N=C\N2CCOCC2)ccn1C1CC(F)C(CO)O1` (stereo unspecified) showed a half-life of 3.74 h. In addition, the P in [6] was -0.676.
`CCN(/C=N\c1ccn(C2CC(F)C(CO)O2)c(=O)n1)CC` (stereo unspecified) gave a half-life in data set [13] of 10.2 h. For the same compound, the P in data set [6] was 0.227.
The corresponding values for `CCCN(/C=N\c1ccn(C2CCC(CO)O2)c(=O)n1)CCC` (stereo unspecified) are 13.1 h and 0.948.
As for `CN(C)/C=N\c1ccn(C2CC(F)C(CO)O2)c(=O)n1` (stereo unspecified), the figures for the IC50 (in data set [14]; in the data set with CCRF-CEM [9]) were above 1000 µM and above 200 µM, respectively. Besides, the values for the EC50 (in the data set with CCRF-CEM [17]; in [15]) were 0.23 µM and 214 µM, respectively. The same compound showed a half-life in [13] of 4.66 h. The compound further displayed a P in data set [6] of -0.64.
With `O=c1nc(/N=C\N2CCCCC2)ccn1C1CCC(CO)O1` (stereo unspecified), the half-life in data set [13] is 6.4 h. The compound further had a P in [6] of 0.057.
As for `O=c1nc(/N=C\N2CCCCC2)ccn1C1CC(F)C(CO)O1` (stereo unspecified), the half-life in [13] was 6.3 h. Also, the P in data set [6] turned out to be 0.358.
The compound `CCCN(/C=N\c1ccn(C2CC(F)C(CO)O2)c(=O)n1)CCC` (stereo unspecified) had a half-life in data set [13] of 15.6 h.
Regarding `O=c1nc(/N=C\N2CCOCC2)ccn1C1CCC(CO)O1` (stereo unspecified), the half-life in data set [13] was 3.92 h. The compound also returned a P in data set [6] of -0.967.
For `Nc1ccn([C@H]2CC[C@@H](CO)O2)c(=O)n1` [ZALCITABINE], in data set [2], the EC50 was found to be 2.2 µM. This compound also yielded an IC50 in data set [7] above 1000 µM. The pKa in data set [8] is 4.42. Further, the solubility in data set [11] worked out at 78 mg/mL (≈ 369 mM).
